Laboratory results reported in ChEMBL document CHEMBL1138069, “Synthesis and SAR of 1,3-disubstituted cyclohexylmethyl urea and amide derivatives as non-peptidic motilin receptor antagonists” (Bioorg Med Chem Lett, 2006).
Active and inactive are the calls of the source. The rule behind the calls is not given here.

Experiments:
[1] = molecular target: T1, Motilin receptor (Oryctolagus cuniculus, UniProt A5A4K8); test: Inhibition of [125]I-motilin binding to rabbit motilin receptor
In short: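 Rabbit colon membranes, homogenized in Tris–HCl pH 7.5 and centrifuged, with the pellet stored frozen. Bound tracer was separated by centrifugation. Nonspecific binding was taken with unlabeled porcine motilin. IC50 values are means of at least two separate determinations.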

[2] = molecular target: Motilin receptor (Oryctolagus cuniculus) (UniProt A5A4K8); test: Agonist activity at rabbit duodenum motilin receptor by tissue contractility assay at 10 uM; assay type: functional
[3] = molecular target: T2, Motilin receptor (Homo sapiens, UniProt O43193); test: Activity at human motilin receptor transfected in HEK293 cells assessed as inhibition of motilin-induced intracellular calcium mobilization; assay type: functional, cell-based
[4] = molecular target: T2, Motilin receptor; test: Agonist activity at human motilin receptor transfected in HEK293 cells assessed as inhibition of motilin-induced intracellular calcium mobilization at 30 uM; assay type: functional, cell-based
[5] = molecular target: Motilin receptor (Oryctolagus cuniculus) (UniProt A5A4K8); test: Inhibition of [125]I-motilin binding to rabbit motilin receptor at 1 uM
[6] = molecular target: T1, Motilin receptor; test: Activity at rabbit duodenum motilin receptor by tissue contractility assay; assay type: functional
[7] = molecular target: T1, Motilin receptor; test: Inhibition of [125]I-motilin binding to rabbit motilin receptor

Sequence of Motilin receptor (Oryctolagus cuniculus) (A5A4K8 as listed by the source): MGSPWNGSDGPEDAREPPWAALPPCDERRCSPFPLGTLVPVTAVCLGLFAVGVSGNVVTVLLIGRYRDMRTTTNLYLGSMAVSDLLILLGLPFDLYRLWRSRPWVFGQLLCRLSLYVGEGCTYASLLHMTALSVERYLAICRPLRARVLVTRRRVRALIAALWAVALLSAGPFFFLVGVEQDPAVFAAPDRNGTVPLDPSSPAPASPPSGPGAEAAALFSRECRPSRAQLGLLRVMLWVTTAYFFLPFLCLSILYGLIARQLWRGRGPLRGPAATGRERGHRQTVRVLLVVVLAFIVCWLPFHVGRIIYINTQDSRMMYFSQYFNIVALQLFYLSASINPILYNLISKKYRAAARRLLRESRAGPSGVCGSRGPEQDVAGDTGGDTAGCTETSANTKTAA
T1 sequence (A5A4K8 whole entry): as the sequence (A5A4K8 as listed by the source) above
T2 sequence (O43193 whole entry): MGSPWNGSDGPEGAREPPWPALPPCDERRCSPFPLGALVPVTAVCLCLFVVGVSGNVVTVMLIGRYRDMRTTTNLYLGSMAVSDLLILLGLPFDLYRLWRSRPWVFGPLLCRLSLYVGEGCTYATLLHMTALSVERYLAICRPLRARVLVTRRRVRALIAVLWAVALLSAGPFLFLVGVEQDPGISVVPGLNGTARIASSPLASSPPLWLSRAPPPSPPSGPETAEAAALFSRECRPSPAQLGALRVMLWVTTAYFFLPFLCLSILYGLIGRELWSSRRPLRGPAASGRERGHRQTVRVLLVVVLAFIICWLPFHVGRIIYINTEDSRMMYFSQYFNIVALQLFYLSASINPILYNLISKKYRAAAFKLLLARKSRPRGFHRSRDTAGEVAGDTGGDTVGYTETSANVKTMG

IC50 [1] [nM]	Activity [2]	Activity [4]	inhibition [5] [%]	Compound	further results
20	–	–	–	O=C(Nc1ccccc1)N(CC1=C[C@@](Cc2ccccc2)(NC(=O)C(Cl)(Cl)Cl)CC1)c1cccc(OCCN2CCOCC2)c1	–
–	inactive	inactive	–	CC(C)(C)C(=O)N(Cc1ccccc1)[C@H]1CCC[C@@H](CN(C(=O)c2ccc(F)cc2)c2cccc(OCCN3CCCC3)c2)C1	IC50 [3]: 2480 nM
–	inactive	inactive	–	CC(C)(C)C(=O)N(Cc1ccccc1)[C@@H]1CCC[C@H](CN(C(=O)c2ccc(F)cc2)c2cccc(OCCN3CCCC3)c2)C1	IC50 [3]: 338 nM
–	–	–	28	O=C(Nc1ccccc1)N(CC1CCCC(NCc2cccc(Cl)c2)C1)c1cccc(OCCN2CCOCC2)c1 (racemic)	–
772	inactive	inactive	–	CC(C)(C)C(=O)N(Cc1ccccc1)C1CCCC(CN(C(=O)c2ccc(F)cc2)c2cccc(OCCN3CCOCC3)c2)C1 (racemic)	–
58	inactive	inactive	–	O=C(c1ccc(F)cc1)N(CC1CCCC(N(Cc2ccccc2)C(=O)C(Cl)(Cl)Cl)C1)c1cccc(OCCN2CCCC2)c1 (racemic)	IC50 [6]: 27 nM
–	inactive	inactive	–	CC(C)(C)C(=O)N(Cc1ccccc1)C1CCCC(CN(C(=O)c2ccc(F)cc2)c2cccc(OCCN3CCCC3)c2)C1 (racemic)	IC50 [3]: 990 nM
–	–	–	4	O=C(Nc1ccccc1)N(c1cccc(OCCN2CCOCC2)c1)C1CCC(CN(Cc2cccc(Cl)c2)C(=O)C(Cl)(Cl)Cl)C1 (stereo unspecified)	–
–	–	–	–	CC(C)(C)C(=O)N(Cc1ccccc1)C1CCCC(CN(C(=O)Nc2ccccc2)c2cccc(OCCN3CCCC3)c2)C1 (racemic)	IC50 [7]: 21 nM
957	–	–	–	O=C(Nc1ccccc1)N(CC1CCCC(N(Cc2ccccc2)C(=O)C(Cl)(Cl)Cl)C1)c1cccc(OCCN2CCOCC2)c1 (racemic)	–
–	–	–	26	COc1cccc(C(=O)NC2CCCC(CN(C(=O)Nc3ccccc3)c3cccc(OCCN4CCOCC4)c3)C2)c1 (racemic)	–
63	inactive	inactive	–	O=C(c1ccc(F)cc1)N(CC1CCCC(N(Cc2cccc(Cl)c2)C(=O)C(Cl)(Cl)Cl)C1)c1cccc(OCCN2CCCCC2)c1 (racemic)	IC50 [3]: 228 nM; IC50 [6]: 21 nM
–	–	–	6	COc1cccc(C(=O)N(Cc2cccc(Cl)c2)C2CCC(CN(C(=O)Nc3ccccc3)c3cccc(OCCN4CCOCC4)c3)CC2)c1 (racemic)	–
–	–	–	3	O=C(Nc1ccccc1)N(CC1CCCC(N(Cc2ccccc2)C(=O)c2ccc(-c3ccccc3)cc2)C1)c1cccc(OCCN2CCOCC2)c1 (racemic)	–
–	–	–	50	CC(C)(C)C(=O)N(Cc1ccccc1)C1CCCC(CN(C(=O)Nc2ccccc2)c2cccc(OCCN3CCOCC3)c2)C1 (racemic)	–
10	–	–	–	O=C(Nc1ccccc1)N(CC1=C[C@@](Cc2cccc(Cl)c2)(NC(=O)C(Cl)(Cl)Cl)CC1)c1cccc(OCCN2CCOCC2)c1	–
–	–	–	23	O=C(Nc1ccccc1)N(CC1CCCC(N(Cc2cccc(Cl)c2)C(=O)C(Cl)(Cl)Cl)C1)c1cccc(OCCN2CCOCC2)c1 (racemic)	–
656	–	–	–	O=C(Nc1ccccc1)N(CC1CCCC(N(Cc2ccccc2)C(=O)c2ccco2)C1)c1cccc(OCCN2CCOCC2)c1 (racemic)	–
650	–	–	–	COc1cccc(C(=O)N(Cc2cccc(Cl)c2)C2CCCC(CN(C(=O)Nc3ccccc3)c3cccc(OCCN4CCOCC4)c3)C2)c1 (racemic)	–
–	–	–	58	O=C(Nc1ccccc1)N(CC1CCCC(N(Cc2cccc(C(F)(F)F)c2)C(=O)C(Cl)(Cl)Cl)C1)c1cccc(OCCN2CCOCC2)c1 (racemic)	–
35	–	–	–	O=C(Nc1ccccc1)N(CC1CCCC(N(Cc2cccc([N+](=O)[O-])c2)C(=O)C(Cl)(Cl)Cl)C1)c1cccc(OCCN2CCOCC2)c1 (racemic)	–
1160	–	–	–	O=C(Nc1ccccc1)N(CC1CCCC(N(Cc2ccccc2)C(=O)c2cccc([N+](=O)[O-])c2)C1)c1cccc(OCCN2CCOCC2)c1 (racemic)	–

Compound	IC50 [1] [nM]	Activity [2]	Activity [4]	inhibition [5] [%]	further results
O=C(c1ccc(F)cc1)N(CC1CCCC(N(Cc2cccc([N+](=O)[O-])c2)C(=O)C(Cl)(Cl)Cl)C1)c1cccc(OCCN2CCCC2)c1 (stereo unspecified)	14	inactive	inactive	–	IC50 [3]: 52 nM
O=C(c1ccc(F)cc1)N(CC1CCCC(N(Cc2cccc(Cl)c2)C(=O)C(Cl)(Cl)Cl)C1)c1cccc(OCCN2CCCC2)c1 (racemic)	58	inactive	inactive	–	IC50 [3]: 267 nM
O=C(Nc1ccccc1)N(CC1CCCC(N(Cc2ccccc2)C(=O)CCc2ccccc2)C1)c1cccc(OCCN2CCOCC2)c1 (stereo unspecified)	730	–	–	–	–
